ChEMBL document CHEMBL1158759, “Cytotoxic bisindole alkaloids from a marine sponge Spongosorites sp” (J Nat Prod, 2005)
In brackets after ≈: the same amount, converted by molar mass.

Tests used:
[1] = test system: XF498; assay: Cytotoxicity against human XF498 cells after 48 hrs by SRB assay; assay type: functional; details: XF498, 48 h, read-out: ED50 (the source's name)
Summary of the method: (§1)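 Cells in exponential growth were seeded at (1-2) × 10^4 per well and grown 24 h. Cells were fixed with cold TCA and stained with 0.4% SRB in 1% acetic acid. Dye was solubilized in 10 mM unbuffered Tris base and A520 read.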

[2] = test system: Escherichia coli; assay: Antibacterial activity against Escherichia coli DC2; assay type: functional
Summary of the method: (§2)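 Agar dilution on Mueller Hinton agar holding 17 serial dilutions of sample (final 25 to 0.002 µg/mL), with meropenem and imipenem as standards. Strains were pre-grown 18 h at 37 °C in Fleisch extract broth, with 10% horse serum for some strains.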

[3] = test system: Enterococcus faecium; assay: Antibacterial activity against Streptococcus faecium MD 8b; assay type: functional; summary of the method: as §2
[4] = test system: Staphylococcus aureus; assay: Antibacterial activity against Staphylococcus aureus SG511; assay type: functional; summary of the method: as §2
[5] = test system: Staphylococcus aureus; assay: Antibacterial activity against Staphylococcus aureus 285; assay type: functional; summary of the method: as §2
[6] = test system: A549; assay: Cytotoxicity against human A549 cells after 48 hrs by SRB assay; assay type: functional; details: A549, 48 h, read-out: ED50 (the source's name); summary of the method: as §1
[7] = test system: Pseudomonas aeruginosa; assay: Antibacterial activity against Pseudomonas aeruginosa 1771M; assay type: functional; summary of the method: as §2
[8] = test system: HCT-15; assay: Cytotoxicity against human HCT15 cells after 48 hrs by SRB assay; assay type: functional; details: HCT-15, 48 h, read-out: ED50 (the source's name); summary of the method: as §1
[9] = test system: SK-MEL-2; assay: Cytotoxicity against human SK-MEL-2 cells after 48 hrs by SRB assay; assay type: functional; details: SK-MEL-2, 48 h, read-out: ED50 (the source's name); summary of the method: as §1
[10] = test system: Streptococcus pyogenes; assay: Antibacterial activity against Streptococcus pyogenes 77A; assay type: functional; summary of the method: as §2
[11] = test system: SK-OV-3; assay: Cytotoxicity against human SKOV3 cells after 48 hrs by SRB assay; assay type: functional; details: SK-OV-3, 48 h, read-out: ED50 (the source's name); summary of the method: as §1
[12] = test system: Staphylococcus aureus; assay: Antibacterial activity against Staphylococcus aureus 503; assay type: functional; summary of the method: as §2
[13] = test system: Streptococcus pyogenes; assay: Antibacterial activity against Streptococcus pyogenes 308A; assay type: functional; summary of the method: as §2
[14] = test system: Klebsiella oxytoca; assay: Antibacterial activity against Klebsiella oxytoca 1082; assay type: functional; summary of the method: as §2
[15] = test system: P388; assay: Cytotoxicity against mouse P388 cells; assay type: functional, cell-based

Structure (SMILES)	EC50 [1]	MIC [2]	MIC [3]	MIC [4]	MIC [5]	EC50 [6]	MIC [7]	EC50 [8]	EC50 [9]	MIC [10]	EC50 [11]	MIC [12]	MIC [13]	MIC [14]	IC50 [15]
O=C1NC[C@@H](c2c[nH]c3cc(Br)ccc23)N[C@H]1c1c[nH]c2cc(Br)ccc12 (relative stereo) [CIS-3,4-DIHYDROHAMACANTHIN B]	3.22 µg/mL (≈ 6.6 µM)	25 µg/mL (≈ 51.2 µM)	> 25 µg/mL	12.5 µg/mL (≈ 25.6 µM)	25 µg/mL (≈ 51.2 µM)	3.41 µg/mL (≈ 6.99 µM)	25 µg/mL (≈ 51.2 µM)	2.83 µg/mL (≈ 5.8 µM)	3.85 µg/mL (≈ 7.89 µM)	25 µg/mL (≈ 51.2 µM)	3.62 µg/mL (≈ 7.42 µM)	25 µg/mL (≈ 51.2 µM)	12.5 µg/mL (≈ 25.6 µM)	25 µg/mL (≈ 51.2 µM)	–
O=C(c1nc(-c2c[nH]c3cc(Br)ccc23)c[nH]1)c1c[nH]c2cc(O)ccc12 [BROMOTOPSENTIN]	15 µg/mL (≈ 35.6 µM)	–	–	–	–	> 30 µg/mL	–	> 30 µg/mL	7.02 µg/mL (≈ 16.7 µM)	–	28.1 µg/mL (≈ 66.8 µM)	–	–	–	7 µg/mL (≈ 16.6 µM)
COc1cccc2c1C(=O)c1c(O)c3c(c(O)c1C2=O)C[C@@](O)(C(=O)CO)C[C@@H]3O[C@H]1C[C@H](N)[C@H](O)[C@H](C)O1 [DOXORUBICIN]	0.01 µg/mL (≈ 0.0184 µM)	–	–	–	–	0.01 µg/mL (≈ 0.0184 µM)	–	0.05 µg/mL (≈ 0.092 µM)	0.01 µg/mL (≈ 0.0184 µM)	–	0.03 µg/mL (≈ 0.0552 µM)	–	–	–	–
C[C@@H](O)[C@H]1C(=O)N2C(C(=O)O)=C(SCCNC=N)C[C@H]12 [IMIPENEM ANHYDROUS]	–	0.195 µg/mL (≈ 0.651 µM)	0.781 µg/mL (≈ 2.61 µM)	0.013 µg/mL (≈ 0.0434 µM)	0.013 µg/mL (≈ 0.0434 µM)	–	0.098 µg/mL (≈ 0.327 µM)	–	–	0.004 µg/mL (≈ 0.0134 µM)	–	0.007 µg/mL (≈ 0.0234 µM)	0.004 µg/mL (≈ 0.0134 µM)	0.195 µg/mL (≈ 0.651 µM)	–
C[C@@H](O)[C@H]1C(=O)N2C(C(=O)O)=C(S[C@@H]3CN[C@H](C(=O)N(C)C)C3)[C@H](C)[C@H]12 [MEROPENEM]	–	0.025 µg/mL (≈ 0.0652 µM)	6.25 µg/mL (≈ 16.3 µM)	0.098 µg/mL (≈ 0.256 µM)	0.195 µg/mL (≈ 0.509 µM)	–	0.098 µg/mL (≈ 0.256 µM)	–	–	0.007 µg/mL (≈ 0.0183 µM)	–	0.049 µg/mL (≈ 0.128 µM)	0.007 µg/mL (≈ 0.0183 µM)	0.049 µg/mL (≈ 0.128 µM)	–
O=C(c1nc(-c2c[nH]c3ccccc23)c[nH]1)c1c[nH]c2cc(O)ccc12 [TOPSENTIN]	> 30 µg/mL	–	–	–	–	> 30 µg/mL	–	13.3 µg/mL (≈ 38.9 µM)	> 30 µg/mL	–	> 30 µg/mL	–	–	–	2 µg/mL (≈ 5.84 µM)
